# Results reported in ChEMBL document CHEMBL3120107, “Cytotoxic cardiac glycosides and coumarins from Antiaris toxicaria” (2014).
# Calls of active or inactive are those of the source. The rule behind the calls is not given here.
# How the values were obtained:
# [1] = tested on: PC-3; assay: Cytotoxicity against human PC3 cells assessed as growth inhibition after 72 hrs by SRB assay; type: functional; conditions: for EC50: Homo sapiens, PC-3, 72 h, read-out: ED50 (the source's name)
# Outline: (§1)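 Sulforhodamine B assay run by NCI-validated procedure. Cells grown at 37 °C under humidified 5% CO2 in RPMI-1640 with 25 mM HEPES, […] (w/v) sodium bicarbonate, 10% (v/v) FBS and 100 μg/mL kanamycin. Compounds came from DMSO stocks, with final DMSO ≤ 1% (v/v). Continuous exposure for 72 h. ED50 (μg/mL, 50% cell-number reduction) interpolated from dose-response data. Triplicate tests. Doxorubicin served as positive control.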
# [2] = tested on: KB; assay: Cytotoxicity against human KB cells assessed as growth inhibition after 72 hrs by SRB assay; type: functional; conditions: for EC50: Homo sapiens, KB, 72 h, read-out: ED50 (the source's name); outline: as §1
# [3] = tested on: SK-MEL-2; assay: Cytotoxicity against human SK-MEL-2 cells assessed as growth inhibition after 72 hrs by SRB assay; type: functional; conditions: for EC50: Homo sapiens, SK-MEL-2, 72 h, read-out: ED50 (the source's name); outline: as §1
# [4] = tested on: CAKI-1; assay: Cytotoxicity against human CAKI-1 cells assessed as growth inhibition after 72 hrs by SRB assay; type: functional; conditions: for EC50: Homo sapiens, CAKI-1, 72 h, read-out: ED50 (the source's name); outline: as §1
# [5] = tested on: 1A9; assay: Cytotoxicity against human 1A9 cells assessed as growth inhibition after 72 hrs by SRB assay; type: functional; conditions: for EC50: Homo sapiens, 1A9, 72 h, read-out: ED50 (the source's name); outline: as §1
# [6] = (§2) Cytotoxicity against human KBVIN cells assessed as growth inhibition after 72 hrs by SRB assay; type: functional; conditions: for EC50: Homo sapiens, KBVIN, 72 h, read-out: ED50 (the source's name); outline: as §1
# [7] = Cytotoxicity against human U87MG cells assessed as growth inhibition after 72 hrs by SRB assay; type: functional, U-87MG ATCC; conditions: for EC50: Homo sapiens, U-87 MG, 72 h, read-out: ED50 (the source's name); outline: as §1
# [8] = tested on: MCF7; assay: Cytotoxicity against human MCF7 cells assessed as growth inhibition after 72 hrs by SRB assay; type: functional; conditions: for EC50: Homo sapiens, MCF7, 72 h, read-out: ED50 (the source's name); outline: as §1
# [9] = Cytotoxicity against human […] cells assessed as growth inhibition after 72 hrs by SRB assay; type: functional; conditions: for EC50: Homo sapiens, HCT9, 72 h, read-out: ED50 (the source's name); outline: as §1
# [10] = tested on: A549; assay: Cytotoxicity against human A549 cells assessed as growth inhibition after 72 hrs by SRB assay; type: functional; conditions: for EC50: Homo sapiens, A549, 72 h, read-out: ED50 (the source's name); outline: as §1
# [11] = tested on: KBVIN; assay: as §2; type: functional; outline: as §1
smiles,measurement,setting,value
C[C@H]1O[C@@H](O[C@H]2CC[C@]3(C)[C@H]4CC[C@]5(C)[C@@H](C6=CC(=O)OC6)CC[C@]5(O)[C@@H]4CC[C@]3(O)C2)[C@H](O)[C@H](O)[C@H]1O [ANTIAROSIDE A],EC50,[1],0.078 µg/mL
same,EC50,[2],0.0097 µg/mL
same,EC50,[3],0.073 µg/mL
same,EC50,[4],0.018 µg/mL
same,EC50,[5],0.02 µg/mL
same,EC50,[6],0.068 µg/mL
same,EC50,[7],0.15 µg/mL
same,EC50,[8],0.063 µg/mL
same,EC50,[9],0.09 µg/mL
same,EC50,[10],0.044 µg/mL
C[C@]12CC[C@H]3[C@@H](CC[C@]4(O)C[C@@H](O)CC[C@]34CO)[C@@]1(O)CC[C@@H]2C1=CC(=O)OC1 [STROPHANTHIDOL],EC50,[1],0.81 µg/mL
same,EC50,[2],2.7 µg/mL
same,EC50,[3],0.57 µg/mL
same,EC50,[4],0.67 µg/mL
same,EC50,[5],0.66 µg/mL
same,EC50,[6],3 µg/mL
same,EC50,[7],2.9 µg/mL
same,EC50,[8],0.69 µg/mL
same,EC50,[9],6.4 µg/mL
same,EC50,[10],0.14 µg/mL
C[C@@H]1O[C@@H](O[C@H]2CC[C@]3(C=O)[C@H]4CC[C@]5(C)[C@@H](C6=CC(=O)OC6)CC[C@]5(O)[C@@H]4CC[C@]3(O)C2)[C@H](O)[C@H](O)[C@H]1O [CONVALLATOXIN],EC50,[1],0.094 µg/mL
same,EC50,[2],0.014 µg/mL
same,EC50,[3],0.0013 µg/mL
same,EC50,[4],0.0031 µg/mL
same,EC50,[5],0.03 µg/mL
same,EC50,[6],0.013 µg/mL
same,EC50,[7],0.014 µg/mL
same,EC50,[8],0.0065 µg/mL
same,EC50,[9],0.0014 µg/mL
same,EC50,[10],0.0027 µg/mL
C[C@@H]1O[C@@H](O[C@H]2CC[C@]3(C=O)[C@H]4CC[C@]5(C)[C@@H](C6=CC(=O)OC6)CC[C@]5(O)[C@@H]4CC[C@]3(O)C2)[C@H](O)[C@H](O)[C@H]1O[C@@H]1O[C@H](CO)[C@@H](O)[C@H](O)[C@H]1O [CONVALLOSIDE],EC50,[1],0.095 µg/mL
same,EC50,[2],0.2 µg/mL
same,EC50,[3],0.42 µg/mL
same,EC50,[4],0.071 µg/mL
same,EC50,[5],0.072 µg/mL
same,EC50,[6],0.18 µg/mL
same,EC50,[7],0.4 µg/mL
same,EC50,[8],0.15 µg/mL
same,EC50,[9],0.2 µg/mL
same,EC50,[10],0.07 µg/mL
CO[C@H]1[C@@H](O[C@H]2CC[C@]3(C=O)[C@H]4CC[C@]5(C)[C@@H](C6=CC(=O)OC6)CC[C@]5(O)[C@@H]4CC[C@]3(O)C2)O[C@H](C)[C@@H](O)[C@H]1O (stereo in doubt; 23) [STROPHATHOJAVOSIDE],EC50,[1],0.063 µg/mL
same,EC50,[2],0.081 µg/mL
same,EC50,[3],0.063 µg/mL
same,EC50,[4],0.014 µg/mL
same,EC50,[5],0.013 µg/mL
same,EC50,[6],0.05 µg/mL
same,EC50,[7],0.043 µg/mL
same,EC50,[8],0.024 µg/mL
same,EC50,[9],0.085 µg/mL
same,EC50,[10],0.015 µg/mL
C[C@@H]1O[C@H](O[C@H]2CC[C@@]3(C=O)[C@H](CC[C@@H]4[C@@H]3CC[C@]3(C)[C@@H](C5=CC(=O)OC5)CC[C@]43O)C2)[C@H](O)[C@H](O)[C@H]1O [MALAYOSIDE],EC50,[1],0.11 µg/mL
same,EC50,[2],0.3 µg/mL
same,EC50,[3],0.62 µg/mL
same,EC50,[4],0.073 µg/mL
same,EC50,[5],0.076 µg/mL
same,EC50,[6],0.32 µg/mL
same,EC50,[7],0.37 µg/mL
same,EC50,[8],0.19 µg/mL
same,EC50,[9],0.18 µg/mL
same,EC50,[10],0.08 µg/mL
CO[C@H]1[C@@H](O[C@H]2CC[C@]3(C=O)[C@H]4CC[C@]5(C)[C@@H](C6=CC(=O)OC6)CC[C@]5(O)[C@@H]4CC[C@]3(O)C2)O[C@H](C)[C@@H](O)[C@H]1O (stereo in doubt; 21) [STROPHATHOJAVOSIDE],ED50,[1],0.052 µg/mL
same,ED50,[2],0.066 µg/mL
same,ED50,[3],0.064 µg/mL
same,ED50,[4],0.014 µg/mL
same,ED50,[5],0.013 µg/mL
same,ED50,[6],0.051 µg/mL
same,ED50,[7],0.078 µg/mL
same,ED50,[8],0.042 µg/mL
same,ED50,[9],0.067 µg/mL
same,ED50,[10],0.016 µg/mL
CC(C)(O)[C@@H]1Cc2cc3ccc(=O)oc3cc2O1 [MARMESIN],growth inhibition (GI),[1],inactive
same,growth inhibition (GI),[3],inactive
same,growth inhibition (GI),[4],inactive
same,growth inhibition (GI),[5],inactive
same,growth inhibition (GI),[11],inactive
same,EC50,[8],> 20 µg/mL
same,EC50,[10],> 20 µg/mL
CO[C@H]1[C@@H](O[C@H]2CC[C@]3(C=O)[C@H]4C[C@@H](O)[C@]5(C)[C@@H](C6=CC(=O)OC6)CC[C@]5(O)[C@@H]4CC[C@]3(O)C2)O[C@H](C)[C@@H](O)[C@@H]1O [TOXICARIOSIDE B],EC50,[1],0.091 µg/mL
same,EC50,[2],0.13 µg/mL
same,EC50,[3],0.12 µg/mL
same,EC50,[4],0.07 µg/mL
same,EC50,[5],0.063 µg/mL
same,EC50,[6],0.14 µg/mL
same,EC50,[7],0.13 µg/mL
same,EC50,[8],0.092 µg/mL
same,EC50,[9],0.11 µg/mL
same,EC50,[10],0.058 µg/mL
C[C@H]1O[C@@H](O[C@H]2CC[C@]3(C=O)[C@H]4CC[C@]5(C)[C@@H](C6=CC(=O)OC6)CC[C@]5(O)[C@@H]4CC[C@]3(O)C2)[C@H](O)[C@H](O)[C@H]1O[C@@H]1O[C@H](CO)[C@@H](O)[C@H](O)[C@H]1O,EC50,[1],0.6 µg/mL
same,EC50,[2],1.5 µg/mL
same,EC50,[3],0.16 µg/mL
same,EC50,[4],0.51 µg/mL
same,EC50,[5],0.53 µg/mL
same,EC50,[6],1.7 µg/mL
same,EC50,[7],1.9 µg/mL
same,EC50,[8],0.58 µg/mL
same,EC50,[9],0.94 µg/mL
same,EC50,[10],0.12 µg/mL
C[C@]12CC[C@H]3[C@@H](CC[C@]4(O)C[C@@H](O)CC[C@]34C=O)[C@@]1(O)CC[C@@H]2C1=CC(=O)OC1 [STROPHANTHIDIN],EC50,[1],0.17 µg/mL
same,EC50,[2],0.61 µg/mL
same,EC50,[3],0.13 µg/mL
same,EC50,[4],0.14 µg/mL
same,EC50,[5],0.15 µg/mL
same,EC50,[6],0.69 µg/mL
same,EC50,[7],0.72 µg/mL
same,EC50,[8],0.38 µg/mL
same,EC50,[9],0.51 µg/mL
same,EC50,[10],0.11 µg/mL
C[C@@H]1O[C@@H](O[C@@H]2CC[C@@]3(CO)[C@H](CC[C@@H]4[C@@H]3CC[C@]3(C)[C@@H](C5=CC(=O)OC5)CC[C@]43O)C2)[C@H](O)[C@H](O)[C@H]1O[C@@H]1O[C@H](CO)[C@@H](O)[C@H](O)[C@H]1O [ANTIAROSIDE D],EC50,[1],0.53 µg/mL
same,EC50,[2],1.7 µg/mL
same,EC50,[3],0.31 µg/mL
same,EC50,[4],0.93 µg/mL
same,EC50,[5],0.74 µg/mL
same,EC50,[6],1.9 µg/mL
same,EC50,[7],4.2 µg/mL
same,EC50,[8],1 µg/mL
same,EC50,[9],1.9 µg/mL
same,EC50,[10],0.38 µg/mL
C[C@@H]1O[C@H](O[C@H]2CC[C@]3(C)[C@H]4CC[C@]5(C)[C@@H](C6=CC(=O)OC6)CC[C@]5(O)[C@@H]4CC[C@]3(O)C2)[C@H](O)[C@H](O)[C@H]1O [PERIPLORHAMNOSIDE],EC50,[1],0.021 µg/mL
same,EC50,[2],0.054 µg/mL
same,EC50,[3],0.017 µg/mL
same,EC50,[4],0.014 µg/mL
same,EC50,[5],0.012 µg/mL
same,EC50,[6],0.02 µg/mL
same,EC50,[7],0.082 µg/mL
same,EC50,[8],0.018 µg/mL
same,EC50,[9],0.044 µg/mL
same,EC50,[10],0.012 µg/mL
COc1c(CC(O)C(C)(C)O)cc2ccc(=O)oc2c1O (centres undefined),EC50,[3],1.3 µg/mL
same,EC50,[4],1.5 µg/mL
same,EC50,[5],1.5 µg/mL
same,growth inhibition (GI),[11],inactive
same,EC50,[8],> 20 µg/mL
same,EC50,[9],6.7 µg/mL
same,EC50,[10],10.8 µg/mL
